{"source": "the RNAGym collection of RNA variant scans (doi:10.1126/science.aae0568)", "parents": {"B1": {"name": "tRNA (parent)", "chain": "GUUCCGUUGGCGUAAUGGUAACGCGUCUCCCUCCUAAGGAGAAGACUGCGGGUUCGAGUCCCGUACGGAACG"}}, "note": "This sample holds only a part of the variants without activity."}
{"variants_of": "B1", "assay": "yeast fitness relative to wild type (ratio to wild type); higher = fitter; tRNA-Arg(CCU), competitive growth, 37 C, YPD", "procedure,_shortened": "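Amplicons of the tRNA-Arg(CCU) gene were sequenced, 100-nucleotide paired-end, from the start population and from each end population of a pooled yeast competition. The competition, in six parallel replicates, lasted 24 hours in YPD at 37°C. Fitness relative to wild type was calculated from changes in genotype frequencies. Genotypes had to have ≥ 100 starting reads, and estimates < 0.5 were set to 0.5.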"}
{"variant": "C24U A36C A43U C61U", "yeast fitness": "≤ 0.5"}
{"variant": "U26A G38C G58C U64A", "yeast fitness": "≤ 0.5"}
{"variant": "C24U G63A", "yeast fitness": 0.869}
{"variant": "C24U G63C", "yeast fitness": 0.771}
{"variant": "U26A C30A", "yeast fitness": 0.768}
{"variant": "U26C A40G C66U", "yeast fitness": 0.563}
{"variant": "C24G G50C A70G", "yeast fitness": "≤ 0.5"}
{"variant": "G25C C31U U32A A70G", "yeast fitness": "≤ 0.5"}
{"variant": "U26A U59C C66U", "yeast fitness": 0.564}
{"variant": "C24U U28G G48A", "yeast fitness": "≤ 0.5"}
{"variant": "U26A U35G A37U A70G", "yeast fitness": "≤ 0.5"}
{"variant": "G25A C29U G51C A70U", "yeast fitness": "≤ 0.5"}
{"variant": "C24G U54C G67C", "yeast fitness": "≤ 0.5"}
{"variant": "U26C C27U C62U", "yeast fitness": 0.754}
{"variant": "G25A C29U C31G C55U G67C", "yeast fitness": "≤ 0.5"}
{"variant": "U26A G68C A69G", "yeast fitness": 0.572}
{"variant": "C24G U59A A70U", "yeast fitness": "≤ 0.5"}
{"variant": "G25A C66G", "yeast fitness": 0.962}
{"variant": "U26A C29G A43G A45U A65U", "yeast fitness": "≤ 0.5"}
{"variant": "C24G C62U A65G", "yeast fitness": 0.558}
{"variant": "G25A G41A G52C", "yeast fitness": "≤ 0.5"}
{"variant": "C24U G52A G56A", "yeast fitness": 0.703}
{"variant": "G25C G41C C46U", "yeast fitness": 0.579}
{"variant": "G25A C30U A36C", "yeast fitness": "≤ 0.5"}
{"variant": "C24U G39C A70G", "yeast fitness": "≤ 0.5"}
{"variant": "C24G C29U G51C C66U", "yeast fitness": "≤ 0.5"}
{"variant": "G25A C34G G67A", "yeast fitness": "≤ 0.5"}
{"variant": "C24G G38C", "yeast fitness": 0.566}
{"variant": "G25C U35C U59A G67U A69C", "yeast fitness": "≤ 0.5"}
{"variant": "C24U U26G A36G A43G", "yeast fitness": "≤ 0.5"}
{"variant": "C24U G41A C62A A69U", "yeast fitness": "≤ 0.5"}
{"variant": "C24U C27G C55G G68A", "yeast fitness": 0.526}
{"variant": "G25C C31U A69U", "yeast fitness": 0.77}
{"variant": "C24G C31G G68C", "yeast fitness": "≤ 0.5"}
{"variant": "C24U A36U C46G C62A A69C", "yeast fitness": "≤ 0.5"}
{"variant": "U26C A45G C55A C66U", "yeast fitness": 0.701}
{"variant": "C24U C55U", "yeast fitness": 0.854}
{"variant": "C24U C55G", "yeast fitness": 0.638}
{"variant": "U26A C34A", "yeast fitness": 0.592}
{"variant": "G25C A43G C61U", "yeast fitness": 0.623}
{"variant": "C24G C34U A45C", "yeast fitness": "≤ 0.5"}
{"variant": "C24U A65C", "yeast fitness": 0.739}
{"variant": "G25C C61U", "yeast fitness": 1.1}
{"variant": "G25A U28C", "yeast fitness": 0.891}
{"variant": "U26A C30A C34A G48C A70U", "yeast fitness": "≤ 0.5"}
{"variant": "G25A C29A C46G G51A", "yeast fitness": "≤ 0.5"}
{"variant": "C24U C30G G51A C60U G67A", "yeast fitness": "≤ 0.5"}
{"variant": "U26A A40U A65C", "yeast fitness": 0.662}
{"variant": "C24U U59A A65U", "yeast fitness": "≤ 0.5"}
{"variant": "G25A C29U A65G", "yeast fitness": 0.704}
{"variant": "G25C C60U C61A", "yeast fitness": "≤ 0.5"}
{"variant": "G25A G50C", "yeast fitness": 0.929}
{"variant": "C24G G44A C46U U53C", "yeast fitness": "≤ 0.5"}
{"variant": "U26A C31A A45U", "yeast fitness": 0.563}
{"variant": "C24U C49A G67C", "yeast fitness": 0.527}
{"variant": "C24U C49A G67A", "yeast fitness": 0.547}
{"variant": "G25C C27A", "yeast fitness": 0.678}
{"variant": "C24G U35A A40C G52A C60A C61G", "yeast fitness": "≤ 0.5"}
{"variant": "C24U C31A G56C", "yeast fitness": 0.544}
{"variant": "G25C A40C G63A", "yeast fitness": 0.69}
{"variant": "U26C A42G", "yeast fitness": 1.08}
{"variant": "C24G C27G C62A", "yeast fitness": 0.622}
{"variant": "C24G C34U U35A C55U", "yeast fitness": "≤ 0.5"}
{"variant": "U26A C27A C31U", "yeast fitness": "≤ 0.5"}
{"variant": "U26C A36U", "yeast fitness": 0.608}
{"variant": "G25C G50A C62G", "yeast fitness": 0.897}
{"variant": "G25A A70C", "yeast fitness": 1.05}
{"variant": "G25C G50C", "yeast fitness": 0.627}
{"variant": "C24G C29U C49U", "yeast fitness": "≤ 0.5"}
{"variant": "C24U G25A C30U C46A A69U", "yeast fitness": 0.611}
{"variant": "G25C C29A G48C C60A", "yeast fitness": "≤ 0.5"}
{"variant": "C24U C27G U32C A65U", "yeast fitness": "≤ 0.5"}
{"variant": "C24U C29A A36G C55G A70C", "yeast fitness": "≤ 0.5"}
{"variant": "G25C G51A U54A", "yeast fitness": 0.507}
{"variant": "U26A G58C C62U", "yeast fitness": 0.659}
{"variant": "G25A A42G G44C C49G A70U", "yeast fitness": "≤ 0.5"}
{"variant": "G25A C34A A40U", "yeast fitness": "≤ 0.5"}
{"variant": "U26A A36C", "yeast fitness": "≤ 0.5"}
{"variant": "G25C G44A A69U", "yeast fitness": 0.622}
{"variant": "C24U U26G G51A", "yeast fitness": "≤ 0.5"}
{"variant": "G25A C30A", "yeast fitness": 0.836}
{"variant": "G25A C30G", "yeast fitness": 0.636}
{"variant": "C24U A42U G52C", "yeast fitness": 0.578}
{"variant": "C24G C31G", "yeast fitness": 0.773}
{"variant": "C24U G58A", "yeast fitness": 0.988}
{"variant": "C24U G25A C30U", "yeast fitness": 0.684}
{"variant": "G25A G56C", "yeast fitness": 0.711}
{"variant": "G25C C34U", "yeast fitness": 0.558}
{"variant": "U26A C31A A42G C55G A57C", "yeast fitness": "≤ 0.5"}
{"variant": "G25A G56A A69C", "yeast fitness": 0.773}
{"variant": "C24U C30A A37G", "yeast fitness": 0.593}
{"variant": "G25A C34A A36C", "yeast fitness": 0.587}
{"variant": "G25C U59A", "yeast fitness": 0.804}
{"variant": "U26A C27U U59C A65G", "yeast fitness": 0.65}
{"variant": "G25A C31A G44C", "yeast fitness": 0.597}
{"variant": "G25C A40C G68C", "yeast fitness": 0.645}
{"variant": "C24G G41C G68C", "yeast fitness": 0.592}
{"variant": "C24G C49U C55G G58A", "yeast fitness": 0.764}
{"variant": "G25C A36G G48A", "yeast fitness": 0.571}
{"variant": "G25A C30A A45G U64C", "yeast fitness": 0.984}
{"variant": "C24U C49G", "yeast fitness": 0.724}
{"variant": "C24G C30G C62U G68C", "yeast fitness": "≤ 0.5"}
{"variant": "U26A C27A", "yeast fitness": 0.671}
{"variant": "G25C C29A G52A", "yeast fitness": 0.505}
{"variant": "G25A C33G A42G G50A G52A", "yeast fitness": "≤ 0.5"}
{"variant": "U26A U28C C30G C62A", "yeast fitness": "≤ 0.5"}
{"variant": "C24U G41C", "yeast fitness": 0.847}
{"variant": "C24U U47A G48C U54G A65C", "yeast fitness": "≤ 0.5"}
{"variant": "C24G C29G C33A G48A C55G G68C", "yeast fitness": "≤ 0.5"}
{"variant": "C24U A45C A69C", "yeast fitness": 0.619}
{"variant": "C24U C49U U59G G67U", "yeast fitness": "≤ 0.5"}
{"variant": "C24U U32A G38A A57U G68U", "yeast fitness": "≤ 0.5"}
{"variant": "C24G U26A G41C C66U", "yeast fitness": 0.608}
{"variant": "C24G C27U C33U G50C C66U", "yeast fitness": "≤ 0.5"}
{"variant": "C24G G38A G44C", "yeast fitness": "≤ 0.5"}
{"variant": "C24U G56A C60A", "yeast fitness": 0.594}
{"variant": "G25C U28A G51A", "yeast fitness": 0.604}
{"variant": "G25C A37U", "yeast fitness": 0.56}
{"variant": "G25A C49A G68C", "yeast fitness": "≤ 0.5"}
{"variant": "C24G C30G C34G A70G", "yeast fitness": "≤ 0.5"}
{"variant": "C24U C33G U59C U64A", "yeast fitness": 0.686}
{"variant": "C24U C31G C60A U64C", "yeast fitness": "≤ 0.5"}
{"variant": "U26C A43G", "yeast fitness": 1.01}
{"variant": "U26C A43C", "yeast fitness": 0.952}
{"variant": "C24G C49G G50C", "yeast fitness": "≤ 0.5"}
{"variant": "G25A A40U G58C", "yeast fitness": 0.973}
{"variant": "U26C A42G G67U", "yeast fitness": 0.647}
{"variant": "C24U U32C C46A A70U", "yeast fitness": 0.65}
{"variant": "C24G C27A U32C U64A", "yeast fitness": "≤ 0.5"}
{"variant": "G25C C34U A40G U54A A65G", "yeast fitness": 0.582}
{"variant": "C24U C46A A69G", "yeast fitness": 0.996}
{"variant": "U26A A40U", "yeast fitness": 0.809}
{"variant": "C24U A57C C61U", "yeast fitness": "≤ 0.5"}
{"variant": "G25A C31U A37C G52C", "yeast fitness": "≤ 0.5"}
{"variant": "U26A C46G", "yeast fitness": 0.973}
{"variant": "C24G G41A", "yeast fitness": 0.619}
{"variant": "G25A A36U C46G C62A A69C", "yeast fitness": "≤ 0.5"}
{"variant": "C24U A45C U47A G63A", "yeast fitness": "≤ 0.5"}
{"variant": "C24G G44A C46U U53C C62U", "yeast fitness": "≤ 0.5"}
{"variant": "C24U C60U", "yeast fitness": 0.797}
{"variant": "G25A C29G G48A A69U", "yeast fitness": "≤ 0.5"}
{"variant": "C24U U28C G48A C61G", "yeast fitness": "≤ 0.5"}
{"variant": "G25A A42U A57G", "yeast fitness": "≤ 0.5"}
{"variant": "C24U G44A C60U C62A", "yeast fitness": "≤ 0.5"}
{"variant": "C24U C29G C31U U64A", "yeast fitness": "≤ 0.5"}
{"variant": "C24U A37U", "yeast fitness": 0.652}
{"variant": "C24G U59A", "yeast fitness": 0.552}
{"variant": "U26A C29A A45U G58A", "yeast fitness": "≤ 0.5"}
{"variant": "G25C A37G A43C C55G G68A", "yeast fitness": "≤ 0.5"}
{"variant": "C24U A45G A69U", "yeast fitness": 0.888}
{"variant": "C24G G48A", "yeast fitness": 0.588}
{"variant": "U26A G48A C49G A70U", "yeast fitness": "≤ 0.5"}
{"variant": "C24U C46A C62A A69C", "yeast fitness": 0.573}
{"variant": "U26C A36C A45G U54C", "yeast fitness": "≤ 0.5"}
{"variant": "U26A C33A", "yeast fitness": 0.689}
{"variant": "G25A U28G C33G A45C", "yeast fitness": "≤ 0.5"}
{"variant": "U26A G56A", "yeast fitness": 1.02}
{"variant": "C24G C49G G68U", "yeast fitness": "≤ 0.5"}
{"variant": "G25A C30G C34A C49G", "yeast fitness": "≤ 0.5"}
{"variant": "C24U U53A", "yeast fitness": 0.626}
{"variant": "C24U C29A C33U", "yeast fitness": "≤ 0.5"}
{"variant": "U26A C31G A37G G63A", "yeast fitness": "≤ 0.5"}
{"variant": "C24G C60U G63A", "yeast fitness": "≤ 0.5"}
{"variant": "C24U C29U C46U", "yeast fitness": 0.554}
{"variant": "G25A U35C A43G", "yeast fitness": "≤ 0.5"}
{"variant": "C24U A43C", "yeast fitness": 0.786}
{"variant": "C24G G39A A70C", "yeast fitness": "≤ 0.5"}
